ARFGAP1 inh: inhibitors of rat ARFGAP1 GAP activity, primary screen, biochemical, fluorescence polarization, GDP tracer; ADP-ribosylation factor GTPase-activating protein 1 (Rattus norvegicus), Q62848; Arfgap1-stimulated ARF1 GTP hydrolysis, GDP FP detection; inhibition, % at 16.5 µM; 360,000 tested, 0.26% active; AID 651572, 2012;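 active = inhibition above a per-plate limit, mean inhibition of low control wells plus 3 SD, cut at about 25% in these data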
Target sequence (Q62848 1-136 limits assumed): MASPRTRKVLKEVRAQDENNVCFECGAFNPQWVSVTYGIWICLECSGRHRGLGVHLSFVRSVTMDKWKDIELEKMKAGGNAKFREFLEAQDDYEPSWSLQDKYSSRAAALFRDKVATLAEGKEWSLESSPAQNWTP
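Material: truncated rat Arfgap1 GAP domain; Incubation: compound-enzyme preincubation 20 min, reaction 120 min, detection 60 min, 25 °C; Read-out: percent inhibition of Arfgap1-stimulated GTP hydrolysis; Technique: FP, GDP Alexa 633 tracer displaced from anti-GDP antibody, 620/688 nm; Controls: No-Arfgap1 wells (100%) versus DMSO full-reaction wells (0%); Replication: single well per compound.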
ASAP1 GAP inh: inhibitors of human ASAP1 ArfGAP activity, primary screen, biochemical, fluorescence polarization; Arf-GAP with SH3 domain, ANK repeat and PH domain-containing protein 1 (Homo sapiens), …; ASAP1-stimulated ARF1 GTP hydrolysis, GDP FP detection; inhibition, % at 16.5 µM; 360,000 tested, 0.19% active; AID 624377, 2012; in the data active = inhibition above about 25%
Target sequence (Q9ULH1 325-724 limits assumed): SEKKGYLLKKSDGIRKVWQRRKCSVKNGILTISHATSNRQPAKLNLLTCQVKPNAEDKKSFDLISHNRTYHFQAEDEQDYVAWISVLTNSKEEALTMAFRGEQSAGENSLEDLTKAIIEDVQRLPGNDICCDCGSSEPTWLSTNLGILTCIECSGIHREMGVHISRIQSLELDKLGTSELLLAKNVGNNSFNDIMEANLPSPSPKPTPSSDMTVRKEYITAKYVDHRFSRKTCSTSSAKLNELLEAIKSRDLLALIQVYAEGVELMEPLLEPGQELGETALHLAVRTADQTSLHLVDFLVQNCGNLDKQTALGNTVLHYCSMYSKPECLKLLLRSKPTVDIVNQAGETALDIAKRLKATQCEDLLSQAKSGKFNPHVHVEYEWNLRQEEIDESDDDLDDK
NadD block: inhibitors of S. aureus NadD, primary screen, biochemical, colorimetric, uHTS. Nicotinate-nucleotide adenylyltransferase NadD (Staphylococcus aureus N315). purified NadD enzyme, colorimetric absorbance read-out. inhibition, % at 20 µM. 360,000 tested, 0.78% active. AID 602399, 2012; in the data active = inhibition above about 26%
rCAG binder: binders of r(CAG) RNA repeats, primary screen, biochemical, fluorescence; r(CAG) RNA repeat, TO-PRO-1 dye displacement fluorescence; inhibition, % at 3 µM; 370,000 tested, 1.3% active; AID 651821, 2012;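 active = inhibition above the plate cutoff, the mean of all test compounds on that plate plus 3 SD, cut at about 35% in these data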;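 also: higher means more dye released from RNA so lower well fluorescence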
rCAG binder conf: small molecules binding CAG repeat RNA – biochemical, fluorescence, confirmation; 4,300 tested, 70% active; shares compounds with rCAG binder; AID 652065, 2013; inhibition, % at 3 µM; r(CAG) RNA repeat, TO-PRO-1 dye displacement fluorescence;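 active = inhibition above a per-plate cutoff, the mean inhibition of sample wells plus 3 SD, cut at about 35% in these data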;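 also: loss of TO-PRO-1 fluorescence as compound displaces dye from 1x1 AA loop RNA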
DNA CAG counter: displacement of TO-PRO-1 from CAG DNA duplex, counter-screen for rCAG RNA repeat binder project, biochemical, fluorescence, TO-PRO-1 dye, d(CAG) DNA oligo | inhibition, % at 3 µM | d(CAG) DNA oligo TO-PRO-1 dye displacement | 4,300 tested, 94% active | AID 652068, 2013 | shares compounds with rCAG binder;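 active = inhibition above its plate's cutoff, the mean test-well inhibition plus 3 SD, cut at about 4.8% in these data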;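 also: hits displace the dye from DNA and so lower well fluorescence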
dCAG dye DR: inhibitors of DNA CAG/GTC TO-PRO-1 complex, dose response, counter-screen for rCAG RNA repeat binder project, biochemical, fluorescence, TO-PRO-1 dye | shares compounds with rCAG binder | DNA CAG/GTC duplex TO-PRO-1 dye displacement fluorescence | IC50, µM | 250 tested, 20% active | AID 686960, 2013; in the data active = IC50 below about 10 µM
Hits are given with their value; i = inactive; nt = no result given. Most compounds without a hit are left out; they make up all but 2.2% or so of the library.

SMILES	ARFGAP1 inh	ASAP1 GAP inh	NadD block	rCAG binder	rCAG binder conf	DNA CAG counter	others
CCCc1cc(=O)[nH]c(SCC(=O)NC(=O)c2ccccc2)n1	nt	nt	i	nt	nt	nt
CCOC(=O)Cn1cc(CN2C(C(=O)OC)CN(Cc3ccc(C)cc3)CCS2(=O)=O)nn1 (stereo not drawn)	nt	nt	nt	i	nt	nt
O=C(O)COc1ccc(Br)cc1C(c1c(C(=O)O)[nH]c2ccccc12)c1c(C(=O)O)[nH]c2ccccc12	nt	nt	i	nt	nt	nt
COC(=O)[C@]12C[C@H](CC(=O)N3CCCCC3)C(=O)N(Cc3ccc4c(c3)OCO4)C1=C[C@H](C(C)(C)C)O[C@@H]2C	i	i	nt	i	nt	nt
NC(=O)c1sc2nc3c(c(-c4ccco4)c2c1N)CCC3	i	i	i	43	i	i
CC(=O)Nc1ccc(S(=O)(=O)/N=C2/NC(=O)/C(=C\c3ccco3)S2)cc1	i	i	i	57.2	i	11.5
CCN(CC)c1ccc(/C=C2/C(=O)c3ccc(C(=O)O)cc3C2=O)cc1	i	i	i	55	82	48
C/C(C/C(C)=C1/SC(=S)NC1=O)=C1\SC(=S)NC1=O	i	i	i	66	50	16
Cc1ccc(S(=O)(=O)/N=C2\C=C(Nc3cccc(C(=O)O)c3)C(=O)c3ccccc32)c(C)c1	i	i	i	76	83	50
COc1ccc(Cc2n[nH]c(=S)n2NC(=O)Nc2ccc(Cl)c(Cl)c2)cc1	i	i	i	63	37	15
N#Cc1c(SCC(=O)Nc2ccc(C(F)(F)F)cc2)sc2c(O)cc(=O)[nH]c12	i	i	i	53	i	11
O=C(O)c1[nH]c2ccccc2c1C(c1cc(Cl)cc([N+](=O)[O-])c1O)c1c(C(=O)O)[nH]c2ccccc12	i	i	i	92	73	37
COc1ccc(OC)c(NC(=O)CSc2nc3[nH]c(=O)cc(O)c3s2)c1	i	i	i	i	nt	nt
O=S(=O)(Nn1c(O)c(C=C2N=c3ccccc3=N2)sc1=S)c1ccccc1	i	i	i	89	72	37
COc1cc(CC(=O)N2c3ccccc3N=C(c3ccccc3)C2C(=O)NCc2ccccc2)cc(OC)c1 (stereo not drawn)	i	i	nt	i	nt	nt
CC(C)c1ccc(C2c3[nH]c4ccccc4c3C[C@H]3C(=O)N(c4ccccc4C(=O)N4CCC(C(=O)O)CC4)C(=O)N23)cc1 (stereo partly drawn)	i	i	i	42	61	21
COC(=O)[C@@]12CCCCC=C1N(CCc1ccc(Cl)cc1)C(=O)[C@H]2CC(=O)NCC12CC3CC(CC(C3)C1)C2	nt	nt	nt	i	nt	nt
COc1cc(/C=N/NS(=O)(=O)c2ccc3ccccc3c2)ccc1OCc1ccc(C(=O)O)cc1	i	i	i	48	40	11
COc1ccc(-n2nc(C(=O)NCC(=O)NCCC3=CCCCC3)c3ccccc3c2=O)cc1OC	i	i	i	36.0	i	7.3
CC(C)OC(=O)c1c(NS(=O)(=O)c2ccccc2)sc2c1CCCC2	i	i	i	35	50	14
COC(=O)c1ccc(CSc2nc3c(cnn3-c3ccccc3)c(=O)[nH]2)o1	i	i	i	38.1	36.2	8.0
Oc1ccc(/C=N\Nc2cc(N3CCOCC3)nc(N3CCOCC3)n2)c(O)c1	i	i	i	i	nt	nt
C=CC[C@]12C[C@@]3(O[C@H](c4ccccn4)N=C3C[C@H](c3ccc(OC)cc3)[C@H]1C)N(C1CCN(Cc3ccccc3)CC1)C2=O	i	i	nt	i	nt	nt
COc1cc(NS(=O)(=O)c2ccc(NC(=S)NC(=O)COc3ccccc3OC)cc2)nc(OC)n1	i	i	i	44	59	24
COc1c(-c2ccc(O)cc2)oc2cc(O)cc(O)c2c1=O	i	i	i	i	nt	nt
SMILES	ARFGAP1 inh	ASAP1 GAP inh	NadD block	rCAG binder	rCAG binder conf	DNA CAG counter	others
Oc1ccccc1/C=N/n1c(-c2ccccc2)n[nH]c1=S	i	i	i	i	nt	nt
O=C(CCN1C(=O)/C(=C/c2ccco2)SC1=S)Nc1ccc(C(=O)O)c(O)c1	i	i	i	90	73	33	dCAG dye DR=5.3
CCC(CO)Nc1cccc2c1S(=O)(=O)N(Cc1cn(Cc3cccc(C(F)(F)F)c3)nn1)Cc1ccccc1O2 (stereo not drawn)	nt	nt	nt	i	nt	nt
CC(/C=N/n1c(-c2ccc(Cl)cc2)n[nH]c1=S)=C\c1ccco1	i	i	i	39	39	12
CCCCN1C(=O)Cc2c1nc(N)c1c(N)nc(N(CCC)CCC)c(C#N)c21	i	i	i	i	nt	nt
CC1(C(=O)NS(=O)(=O)c2ccccc2Cl)CCN1C(=O)C1(c2ccc(Cl)cc2)CC1 (stereo not drawn)	i	i	i	36	i	5.1
CCCCNC(=O)C[C@H]1C(=O)N(CCCOC)C2=CCCCC[C@]21C(=O)OC	nt	nt	nt	i	nt	nt
Cc1nn(-c2ccccc2)c(Cl)c1/C=C(/CC(=O)O)c1nc2ccccc2s1	i	i	i	47.2	35.9	9.8
Cc1nn(-c2ccc(F)cc2)c(Cl)c1/C=C(/CC(=O)O)c1nc2ccccc2s1	i	i	i	51	43	13
O=S(=O)(Nc1nc2ccccc2nc1NCCN1CCOCC1)c1cccc(Cl)c1	i	i	i	49	53	10	dCAG dye DR=i
CCOC(=O)[C@@H]1CSCCS(=O)(=O)N1Cc1ccccc1	nt	nt	nt	i	nt	nt
CCOc1ccc(NC(=S)NNC(=O)c2cc(Br)ccc2Cl)cc1	i	i	i	38	i	8.8
COc1ccc2nc(N3C(=O)C(O)=C(C(=O)c4ccco4)C3c3ccc(C)o3)sc2c1 (stereo not drawn)	i	i	i	54	59	19
Cc1cccc(/C=N/NC(=O)c2cc(-c3cccnc3)nc3ccccc23)c1	i	i	i	i	nt	nt
Cc1ccc(C2=NN=C(NC(=O)CSc3nc(C)cc(C)n3)SC2)cc1	i	i	nt	i	nt	nt
CCOC(=O)c1sc(NS(=O)(=O)c2ccc(F)cc2)nc1C	i	i	i	i	nt	nt
Cc1ccc(S(=O)(=O)NN=C(c2ccccc2)c2cccs2)cc1	i	i	i	36	i	6.7
